The text below walks through data of article PMC3213326 (Molecular cancer therapeutics, 2011).

In experiment [1] the test system is KLF5. The experiment in a line: Western blot of endogenous KLF5 protein levels in DLD-1 cells. It is filed as cell-based, human. The settings on record: 24 h; for effect on endogenous KLF5 levels: DLD-1, 10 µM. A digest of the protocol:
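DLD-1 cells were seeded at 2 × 10⁵ per well in 1 ml medium. At 24 h after seeding they were treated with 5 or 10 µM test compound in DMSO, or with DMSO alone, for 24 h. Cells were lysed in Laemmli buffer, run on polyacrylamide gel and transferred to nitrocellulose. Blots were probed with rabbit polyclonal anti-KLF5 (residues 95–111) and mouse monoclonal anti-β-actin, and scanned films were quantified by densitometry.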
A general note: In western blotting, separated proteins are transferred to a membrane and probed.

The next experiment has as its system EGR1. The experiment in a line: Western blot of EGR1 in DLD-1 cells. The settings on record: DLD-1, 10 µM, 24 h. It is filed as cell-based, human. In a few lines:
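DLD-1 cells were seeded at 2 × 10⁵ per well in 1 ml medium. At 24 h after seeding they were given test compound in DMSO or DMSO alone for 24 h. Lysates were made in Laemmli buffer, separated by polyacrylamide gel electrophoresis and transferred to nitrocellulose. Membranes were probed with rabbit anti-EGR1, and scanned films were quantified by densitometry.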

The subject of experiment [2] is KLF5. Description: Western blot of endogenous KLF5 levels in IEC-6 cells. It is filed as cell-based, rat. Particulars: wide range of concentrations.
Another experiment deals with DLD-1 cells. Description: Cell viability assay. Type of experiment: cell-based, human. The settings on record: 48 h; for effect on proliferation of DLD-1 cells: various concentrations. A digest of the protocol:
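DLD-1 cells were plated at 10⁴ per well in 96-well plates. They were dosed at once with increasing concentrations of test compound in DMSO (final 0.4%) or with DMSO alone. After 48 h, viability was read by Cell-Titer Glo luminescence. The DMSO control was set to 100%. Runs were done in triplicate, and IC50 came from a nonlinear sigmoidal dose-response fit.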

Experiment [3] relates to NCI-60 panel of human cancer cell lines. The experiment in a line: NCI-60 panel screen. It is filed as cell-based. The settings on record: 10 µM.
The next experiment relates to leukemia cell lines. The experiment in a line: NCI-60 panel screen, leukemia lines. Type of experiment: cell-based, human. Particulars: 10 µM.
The subject of experiment [4] is KM12 colon cancer cell line. Description: NCI-60 panel screen, KM12. Type of experiment: cell-based, human. Particulars: 10 µM, cell line highly expressing KLF5.

Molecules are shown by their SMILES.

For the molecule `CN(C(=O)CNC(=O)/C=C/c1cccc([N+](=O)[O-])c1)C1CCS(=O)(=O)C1` (stereo not shown) [compound 46931037], the “effect on endogenous KLF5 levels” value in the experiment on KLF5 [1] is given as “similarly affect KLF5 protein levels”. In addition, the “effect on EGR1” value in the experiment with EGR1 was “downregulated EGR1”.

In the case of `CN(C(=O)CNC(=O)/C=C/c1cccc(Cl)c1)C1CCS(=O)(=O)C1` (stereo not shown) [compound 46931043], in the experiment on KLF5 [1], the “effect on endogenous KLF5 levels” value is reported as “similarly affect KLF5 protein levels”.

`CC1=CCCC2(C)C(CCC2(O)CN(CCc2cccs2)S(=O)(=O)c2cccs2)c2ccc(cc2C(=O)Cc2c(F)cccc2Cl)CC(O)CC1` (stereo not shown) [compound 4395011]: the “effect on endogenous KLF5 levels in IEC-6 cells” value in the experiment with KLF5 [2] is reported as “neither CIDs 4395011 nor 5951923 reduced endogenous KLF5 levels”.

Take `CN(C(=O)COC(=O)/C=C/c1cccc([N+](=O)[O-])c1)C1CCS(=O)(=O)C1` (stereo not shown) [CID 5951923]: the “effect on proliferation of DLD-1 cells” value in the experiment with DLD-1 cells is listed as “inhibited proliferation of DLD-1 cells in a dose-dependent manner”. Besides, the “effect on endogenous KLF5 levels in IEC-6 cells” value in the experiment with KLF5 [2] is “neither CIDs 4395011 nor 5951923 reduced endogenous KLF5 levels”. Also, the “potency of inhibition in NCI-60 panel” value in experiment [3] is recorded as “potency was weak”. In addition, the “inhibition of leukemia cell lines” value in the experiment on leukemia cell lines is on record as “inhibition in a number of leukemia cell lines”. In addition, the “inhibition of KM12 colon cancer cell line” value in experiment [4] is “poor inhibition”. The “effect on EGR1” value in the experiment with EGR1 is recorded as “downregulated EGR1”.

Consider `C[C@@H]1O[C@@H](O[C@H]2C[C@@H](O)[C@]3(CO)[C@H]4[C@H](O)C[C@]5(C)[C@@H](C6=CC(=O)OC6)CC[C@]5(O)[C@@H]4CC[C@]3(O)C2)[C@H](O)[C@H](O)[C@H]1O` [compound 439501], for which the “effect on proliferation of DLD-1 cells” value in the experiment on DLD-1 cells is on record as “inhibited proliferation of DLD-1 cells in a dose-dependent manner”. Moreover, in the experiment with DLD-1 cells (read-out: IC50 for DLD-1 proliferation (cell viability), Cell-Titer Glo), the IC50 stood at 0.046 µM. Besides, the “inhibitory effect on KLF5 levels relative to the other three tested compounds” value in the experiment on KLF5 [1] (DLD-1, 5 and 10 µM) is reported as “more pronounced”.
